High-throughput results from PubChem BioAssay.
NF-kB expr up: activators of NF-kB expression in neurons, primary screen, cell-based, HTS; human neuronal cells, NF-kB reporter expression; stronger effect = higher value; fold change at 12.5 µM; hit rate 1.6% among 190,000; in the data active = fold change above about 3.3
STAT1 activator: STAT1 signaling activators, primary screen, cell-based, HTS, luciferase reporter; NIH 3T3 STAT1-luciferase reporter, IFN-gamma, luminescence; 100% = IFN-gamma alone, no compound; activation (% of control), % at 5.5 µM; hit rate 2.6% among 200,000;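 active = activation above the screen-wide mean activation plus 3 SD, cut at about 130% in these data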;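 also: raw ratio to IFN-gamma control signal so 100% means no change and 0% no light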
MDM2 E3 inh: MDM2-luciferase reporter signal enhancers, primary screen, MDM2 E3 ligase inhibitor project, cell-based, luminescence, 1536-well; signal enhancement, % at 5 µM; hit rate 0.11% among 210,000; E3 ubiquitin-protein ligase Mdm2 (Homo sapiens), Q00987; AID 1230, 2008; cell-based MDM2 ubiquitination luciferase reporter, 2 h; 0 = plate control, 100 = twice control, blank-subtracted;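 active = signal enhancement of 30% or more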;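 also: luminescence tracks abundance of the self-degrading MDM2-luciferase fusion protein; higher signal means inhibition of MDM2 E3 ligase activity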
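Test system: mammalian cells stably expressing self-ubiquitinating, self-degrading MDM2 E3–luciferase fusion; Amount: 2000 cells in each well; Medium: DMEM; Schedule: 4 h settle plus 2 h compound, 37 °C; Technique: SteadyLite luciferase luminescence after 15 min room-temperature reagent incubation; Benchmarks: plate control and blank wells.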
PERK inh: block of dimerizer-induced PERK translation repression, primary screen, PERK inhibitor project, CHO PERK-DD cells, SEAP luminescence, HTS; inhibition, % at 5.6 µM; AID 1416, 2008; Eukaryotic translation initiation factor 2-alpha kinase 3 (Homo sapiens), Q9NZJ5; CHO PERK-DD fusion, SEAP luminescence translation reporter; hit rate 0.17% among 220,000;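 active = inhibition above the mean inhibition of all tested compounds plus 3 SD, set separately per screening campaign, cut at about 2.9% in these data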;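 also: PERK kinase domain activated by AP20187 dimerizer at 100 nM; 0% = DMSO with dimerizer and 100% = rapamycin at 8.4 µM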
AHR act: AHR activators, primary screen, cell-based, luminescence, luciferase reporter, human; activation, % at 5 µM; Aryl hydrocarbon receptor (Homo sapiens), P35869; AHR-responsive luciferase reporter cells; AID 2796, 2010; hit rate 2.5% among 320,000; in the data active = activation above about 47%;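 also: 0% = vehicle wells and 100% = reference agonist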
Target sequence (P35869 whole entry, looked up): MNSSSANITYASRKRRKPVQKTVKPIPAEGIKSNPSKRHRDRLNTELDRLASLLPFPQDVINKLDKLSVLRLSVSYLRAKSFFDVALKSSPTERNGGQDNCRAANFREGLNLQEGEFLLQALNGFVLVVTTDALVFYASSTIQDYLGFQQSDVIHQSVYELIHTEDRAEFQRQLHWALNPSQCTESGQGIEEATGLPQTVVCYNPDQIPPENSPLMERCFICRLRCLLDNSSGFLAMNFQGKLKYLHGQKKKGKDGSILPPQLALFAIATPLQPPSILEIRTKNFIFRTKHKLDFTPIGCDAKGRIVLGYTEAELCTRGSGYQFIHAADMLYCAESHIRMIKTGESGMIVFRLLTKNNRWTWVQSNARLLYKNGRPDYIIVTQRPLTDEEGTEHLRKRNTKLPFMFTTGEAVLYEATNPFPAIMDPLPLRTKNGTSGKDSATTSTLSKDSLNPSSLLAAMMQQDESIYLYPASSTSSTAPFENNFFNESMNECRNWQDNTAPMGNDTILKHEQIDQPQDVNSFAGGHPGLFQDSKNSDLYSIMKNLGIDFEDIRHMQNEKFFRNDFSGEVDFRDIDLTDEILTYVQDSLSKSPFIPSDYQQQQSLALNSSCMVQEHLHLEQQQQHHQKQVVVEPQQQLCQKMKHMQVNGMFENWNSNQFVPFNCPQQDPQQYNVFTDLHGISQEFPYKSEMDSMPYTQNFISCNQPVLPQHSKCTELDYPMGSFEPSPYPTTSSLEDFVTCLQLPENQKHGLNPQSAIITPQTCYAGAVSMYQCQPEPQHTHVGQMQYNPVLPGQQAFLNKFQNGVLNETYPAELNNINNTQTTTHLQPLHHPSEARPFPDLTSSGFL
APP 5'UTR act: activators of APP 5'UTR luciferase reporter, primary screen, SH-SY5Y cells. hit rate 1% among 190,000. SH-SY5Y APP 5'UTR luciferase reporter, luminescence; zero percent = DMSO vehicle wells. AID 1276, 2008. activation, % at 2 µM;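 active = activation above a set limit, based on mean plus 3 SD of controls, cut at about 140% in these data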
AHR act confirm: AHR activators, confirmation, cell-based, luminescence, luciferase reporter, human; shares compounds with AHR act; human cells, AHR-responsive luciferase reporter; activation, % at 9 µM; hit rate 87% among 2,300; in the data active = activation above about 49%;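 also: HepG2 hepatoma cells carrying a DRE-driven firefly luciferase reporter; 0% = vehicle wells and 100% = reference agonist wells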
PXR counter: human PXR activators, counter-screen for AHR activator project, cell-based, luciferase luminescence; shares compounds with AHR act; cell-based PXR reporter; activation, % at 11.6 µM; hit rate 88% among 2,300; AID 434939, 2010; in the data active = activation above about 11%;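 also: human hepatoma DPX-2 cells expressing full-length human PXR; 0% = DMSO and 100% = reference agonist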
* marks the source's active call; other numbers are inactive results; . = no result given. Rows were chosen to be rich in hits. Some 4.5% of all compounds tested hit in one or more screens of this group.

SMILES | NF-kB expr up | STAT1 activator | MDM2 E3 inh | PERK inh | AHR act | APP 5'UTR act | AHR act confirm | PXR counter
CCCS(=O)(=O)Nc1c(OC)ccc2c1c(C(=O)OCC)c(C)n2C | 0.98 | 95.2 | -12.7 | -0.8 | 84.7* | -10.1 | 74.2* | 118.9*
COc1ccc(N2CCN(C(=O)NC3CC(=O)N(c4ccc(OC)cc4)C3)CC2)cc1 (stereo unspecified) | 0.95 | 100.5 | -13.4 | -0.1 | 2.4 | 2.1 | . | .
CN(C)c1ccc(NC(=O)/C=C/c2c(Cl)cccc2Cl)cc1 | 1.98 | 120.0 | -10.7 | 0.1 | 100.2* | 52.8 | 146.9* | 87.2*
COc1ccc(CNC(=O)C(c2ccco2)N(C(=O)c2snc(C(N)=O)c2N)c2ccccc2OC)cc1 (stereo unspecified) | . | . | . | . | 2.8 | . | . | .
CNC(=O)c1ccccc1Nc1ccc(SC(F)F)cc1 | . | . | . | . | 113.3* | . | 96.6* | 22.7*
O=C(NCCCn1ccnc1)/C(=C\c1ccccc1Cl)NC(=O)c1ccccc1 | . | . | . | . | 5.0 | . | . | .
O=C(Nc1ccc(Br)cc1)c1ccc(Br)c(S(=O)(=O)Nc2cccnc2)c1 | 1.04 | 99.3 | -5.3 | 0.1 | 97.5* | 4.2 | 55.9* | 5.5
Cc1nc(NC(=O)c2ccco2)sc1C(=O)Nc1ccc(Br)cc1 | 1.11 | 94.6 | -1.3 | 0.3 | 108.4* | 45.6 | 144.8* | 79.5*
CCOC(=O)c1[nH]c2cc3c(cc2c1NC(=O)CN1CCCCC1C)OCO3 (stereo unspecified) | 0.82 | 95.8 | -8.6 | -0.8 | 96.9* | -1.9 | 91.7* | 181.8*
CCOC(CNC(=O)c1cccn2c(=O)c3cc(Cl)ccc3nc12)OCC | 0.95 | 98.0 | -10.7 | 0.0 | 82.5* | 19.0 | 133.5* | 13.6*
CN(C)C/C=C(\c1ccc(Br)cc1)c1cccnc1 | . | . | . | . | 0.1 | . | . | .
O=C(CN1CCN(c2ccccc2O)CC1)Nc1ccccc1C(=O)NCCc1ccccc1 | . | . | . | . | 90.8* | . | 92.9* | 85.4*
CN(C)C(=S)Nn1c(-c2ccccc2)nc2ccccc2c1=O | 1.11 | 98.7 | -0.2 | 0.4 | -1.3 | -11.7 | . | .
N#C/C(=C\c1ccc(Sc2ccccc2)o1)c1nc2ccccc2[nH]1 | 1.71 | 106.6 | -1.4 | 0.5 | 145.3* | 139.1* | 121.9* | 151.1*
O=C(CSc1nnc(NC(=O)c2ccc3c(c2)OCO3)s1)NCc1ccco1 | 1.37 | 76.7 | -58.7 | -0.2 | 82.4* | 83.1 | 30.5 | 10.7*
CC(=O)Nc1ccc(S(=O)(=O)N(C)CC(=O)OCC(=O)N2CCCC2=O)cc1 | . | . | . | . | 0.9 | . | . | .
CC1CC1C(=O)OCC(=O)Nc1ccc(Cl)cn1 (stereo unspecified) | . | . | . | . | 5.0 | . | . | .
NNC(=O)c1[nH]c2ccccc2c1-c1ccccc1 | . | . | . | . | 93.7* | . | 16.9 | 9.6
COc1ccc(N(CCCN2C(=O)c3cccc4cccc(c34)C2=O)C(=O)c2cccs2)cc1 | 0.55 | 109.2 | 6.8 | 1.3 | 99.7* | 0.4 | 139.8* | 92.8*
O=C(NNC(=O)c1ccccc1F)c1cccc(-n2cccc2)c1 | . | . | . | . | 4.3 | . | . | .
O=C(CNC(=O)c1cccs1)c1ccc(Cl)cc1 | . | . | . | . | -5.1 | . | . | .
COc1ccccc1-c1nnc(SCC(=O)Nc2c(Cl)cccc2Cl)o1 | 0.87 | 95.4 | -0.1 | -0.4 | 79.7* | -1.5 | 95.4* | 82.8*
COCCSc1nnc(NC(=O)c2ccc3c(c2)OCO3)s1 | 0.96 | 111.9 | -9.2 | 0.6 | 99.5* | 31.0 | 89.4* | 26.9*
O=c1c2ccccc2nc2oc3ccccc3n12 | . | . | . | . | 94.5* | . | 93.2* | 16.6*
COc1ccc(/C=N/Nc2snc(SC)c2C#N)cc1OC | 2.27 | 127.4 | -2.8 | -0.8 | 84.3* | 91.9 | 136.8* | 25.5*
SMILES | NF-kB expr up | STAT1 activator | MDM2 E3 inh | PERK inh | AHR act | APP 5'UTR act | AHR act confirm | PXR counter
O=C(CN1CCN(c2cccc(Cl)c2)CC1)c1ccc(O)cc1O | . | . | . | . | -0.6 | . | . | .
CCC1(c2ccccc2)NC(=O)N(CC(=O)Nc2ccccc2C(=O)N2CCCCC2)C1=O (stereo unspecified) | . | . | . | . | 3.3 | . | . | .
COCc1nnc(NC(=O)c2cc(C(=O)OC)cc([N+](=O)[O-])c2)s1 | 0.96 | 102.5 | -4.3 | 1.3 | 10.5 | 4.3 | . | .
O=C1Nc2ccccc2C1c1ncc(C(F)(F)F)cc1Cl (stereo unspecified) | . | . | . | . | 90.0* | . | 30.1 | 21.4*
c1ccc(-c2[nH]ncc2CN2CCN(Cc3ccc4c(c3)OCO4)CC2)cc1 | . | . | -12.4 | -0.9 | -1.0 | . | . | .
CC(=O)N1CCN(CCS(=O)(=O)c2ccc(Br)cc2)CC1 | . | . | . | . | -0.5 | . | . | .
COCCNC(=O)c1ccc(CS(=O)(=O)c2ccccc2OC)o1 | . | . | . | . | 2.4 | . | . | .
NS(=O)(=O)c1ccc(N/N=C/c2ccc(O)cc2O)c([N+](=O)[O-])c1 | . | . | -1.5 | 0.3 | -4.3 | . | . | .
O=C(CSc1nc2ccccc2s1)N1c2ccccc2Sc2ccc(Cl)cc21 | 1.02 | 90.2 | -7.5 | -0.9 | -1.0 | -2.4 | . | .
Cc1cnc(NC(=O)CCCc2nc3ccccc3s2)s1 | 1.11 | 98.9 | -4.1 | 0.1 | 270.7* | -9.1 | 41.1 | 134.3*
COc1ccc(/C=N/NC(=O)c2cccc(NC(=O)c3ccc(F)cc3)c2)c(C(=O)O)c1OC | 1.06 | 115.7 | -18.4 | 0.8 | 105.5* | 8.1 | 93.2* | .
COc1ccc(C(=O)Nc2ccc(C)cc2C(=O)c2ccccc2)cc1 | 1.17 | 90.2 | -10.4 | -0.2 | 36.3 | 8.1 | . | .
Cc1ccc(-c2nc(-c3ccncc3)no2)cc1C | . | . | . | . | 6.3 | . | . | .
COC(=O)[C@]1(C)N[C@H](CN(C)S(=O)(=O)c2ccc(C)cc2)[C@@H]2C(=O)N(C)C(=O)[C@@H]21 | . | . | . | . | 0.4 | . | . | .
Cc1ccc2c(c1)-n1c(nc3cc(F)ccc3c1=O)C(Cc1ccc(O)cc1)NC2=O (stereo unspecified) | . | . | . | . | 0.1 | . | . | .
CC(C)OC(=O)/C(=C/c1ccc2c(c1)c1ccccc1n2C)NC(=O)c1ccccc1 | 0.9 | 119.9 | -7.7 | -0.4 | 79.7* | 4.0 | 97.0* | 182.9*
NC1=NN=C(c2ccc3c(c2)OCCO3)CS1 | 1.65 | 53.7 | -70.3 | 0.5 | 87.2* | 81.1 | -6.0 | -1.9
Cc1ccc(OCC(=O)Nc2ccc3c(c2)OCO3)c(C)c1 | . | 111.4 | . | 1.1 | 7.7 | 25.3 | . | .
O=C1C(Cc2ccccc2)Nc2ncnc(N3CCc4ccccc4C3)c2N1Cc1ccc(Br)cc1 (stereo unspecified) | . | . | . | . | 2.8 | . | . | .
